The experiment deals with PBMC from prostate cancer patients. Briefly: Ex vivo IFN-γ ELISPOT assay for immunogenicity. Type of experiment: cell-based, human. The following applies: positive control 10 µg/ml, 40 h. The method in brief: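 Ficoll-isolated patient PBMC, 3×10^5/well in triplicate, on anti-IFN-γ-coated plates (5 μg/ml; blocked with RPMI 1640 + 5% pooled human serum, 1 h, 37°C). Phytohemagglutinin 10 µg/ml; no-peptide medium control; IL-2 20 units/ml in all wells; 40 h, 37°C. Detection: biotin anti-IFN-γ 1 µg/ml final (2 h), avidin-biotin-HRP (1 h), […]. Spots counted automatically; mean SFU/well computed; positive if ≥2× no-peptide wells.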

Turning to phytohemagglutinin, the Positivity index was determined as 57.3 (Patient 2); 197.0 (Patient 5); 154.5 (Patient 6); 131.4 (Patient 7); 186.0 (Patient 9); 253.3 (Patient 10).
